Experimental data published in EPA's CvTdb concentration-time database.

Legend:
[1] = tested on: Rat; assay: concentration in plasma after dosing; settings: dosed: 2-Hydroxy-4-methoxybenzophenone, 100 mg/kg, oral, Female, F344
[2] = tested on: Mouse; assay: concentration in plasma after dosing; settings: dosed: 2-Hydroxy-4-methoxybenzophenone, 100 mg/kg, oral, Female, B6C3F1
[3] = tested on: Rat; assay: concentration in plasma after dosing; settings: dosed: 2-Hydroxy-4-methoxybenzophenone, 250 mg/kg, oral, Female, F344
[4] = tested on: Mouse; assay: concentration in plasma after dosing; settings: 2 h; dosed: 2-Hydroxy-4-methoxybenzophenone; 50 mg/kg; iv; Male; B6C3F1
[5] = tested on: Mouse; assay: concentration in plasma after dosing; settings: 2.5 min; dosed: 2-Hydroxy-4-methoxybenzophenone; 250 mg/kg; oral; Male; B6C3F1
[6] = tested on: Mouse; assay: concentration in plasma after dosing; settings: 0.25 h; dosed: 2-Hydroxy-4-methoxybenzophenone; 500 mg/kg; oral; Female; B6C3F1
[7] = tested on: Mouse; assay: concentration in plasma after dosing; settings: 10 min; dosed: 2-Hydroxy-4-methoxybenzophenone; 250 mg/kg; oral; Female; B6C3F1
[8] = tested on: Mouse; assay: concentration in plasma after dosing; settings: 10 min; dosed: 2-Hydroxy-4-methoxybenzophenone; 250 mg/kg; oral; Male; B6C3F1
[9] = tested on: Rat; assay: concentration in plasma after dosing; settings: dosed: 2-Hydroxy-4-methoxybenzophenone, 500 mg/kg, oral, Female, F344
[10] = tested on: Rat; assay: concentration in plasma after dosing; settings: 0.5 h; dosed: Nitrite; 40 mg/kg; oral; Female; F344
[11] = tested on: Rat; assay: concentration in plasma after dosing; settings: 0.5 h; dosed: Nitrite; 20 mg/kg; iv; Male; F344
[12] = tested on: Rat; assay: concentration in plasma after dosing; settings: dosed: Nitrite, 80 mg/kg, oral, Female, F344
[13] = tested on: Rat; assay: concentration in plasma after dosing; settings: dosed: Nitrite, 80 mg/kg, oral, Female, F344; remark: listed apart in the source
[14] = tested on: Rat; assay: concentration in plasma after dosing; settings: 5 min; dosed: Nitrite; 80 mg/kg; oral; Female; F344
[15] = tested on: Rat; assay: concentration in plasma after dosing; settings: 0.5 h; dosed: Nitrite; 20 mg/kg; iv; Male; F344; remark: listed apart in the source
[16] = tested on: Rat; assay: concentration in plasma after dosing; settings: 2 min; dosed: Nitrite; 80 mg/kg; oral; Female; F344
[17] = tested on: Rat; assay: concentration in plasma after dosing; settings: 0.5 h; dosed: Nitrite; 80 mg/kg; oral; Female; F344
[18] = tested on: Rat; assay: concentration in liver after dosing; settings: 6 h; dosed: Perfluorooctanoic acid; 80 mg/kg; oral; Female; Harlan Sprague Dawley
[19] = tested on: Rat; assay: concentration in kidney after dosing; settings: 12 h; dosed: Fluorotelomer alcohol 8+2; 80 mg/kg; oral; Female; Harlan Sprague Dawley
[20] = tested on: Rat; assay: concentration in kidney after dosing; settings: 12 h; dosed: Fluorotelomer alcohol 8+2; 80 mg/kg; oral; Female; Harlan Sprague Dawley; remark: listed apart in the source
[21] = tested on: Rat; assay: concentration in plasma after dosing; settings: dosed: 678-39-7, 40 mg/kg, iv, Male, F344
[22] = tested on: Rat; assay: concentration in brain after dosing; settings: 24 h; dosed: Perfluorooctanoic acid; 12 mg/kg; oral; Male; Harlan Sprague Dawley
[23] = tested on: Rat; assay: concentration in kidney after dosing; settings: 24 h; dosed: Perfluorooctanoic acid; 80 mg/kg; oral; Female; Harlan Sprague Dawley
[24] = tested on: Rat; assay: concentration in plasma after dosing; settings: 192 h; dosed: 678-39-7; 12 mg/kg; iv; Male; F344
[25] = tested on: Rat; assay: concentration in plasma after dosing; settings: dosed: Potassium Perfluorobutane Sulfonate, 20 mg/kg, oral, Male, Harlan Sprague Dawley
[26] = tested on: Rat; assay: concentration in kidney after dosing; settings: 0.5 h; dosed: Potassium Perfluorobutane Sulfonate; 20 mg/kg; oral; Female; Harlan Sprague Dawley
[27] = tested on: Rat; assay: concentration in plasma after dosing; settings: 1 h; dosed: Potassium Perfluorobutane Sulfonate; 4 mg/kg; iv; Female; Harlan Sprague-Dawley
[28] = tested on: Rat; assay: concentration in kidney after dosing; settings: 0.5 h; dosed: Potassium Perfluorobutane Sulfonate; 20 mg/kg; oral; Male; Harlan Sprague Dawley
[29] = tested on: rat; assay: amount in urine after dosing (umol); settings: dosed: methanol, 100 mg/kg, iv, male, CDF(F344)/CrlBR
[30] = tested on: monkey; assay: concentration in blood after dosing; negative times count back from the end of exposure; settings: dosed: methanol, 1200 ppm, inhalation, duration: 6 hr, male, Macaca mulatta
In short: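 Concentration-versus-time or amount-versus-time points were compiled from published in vivo toxicokinetic studies and from two structured collections. The studies were found by PubMed searching, classifier screening and manual review. Points were mostly digitised from plot screenshots with WebPlotDigitizer, otherwise copied from tables, and kept in the reported units. Dose, route, subject details and medium were curated by hand from each paper, and sampling and analytical methods follow each source and were often unreported.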

COc1ccc(C(=O)c2ccccc2)c(O)c1 [2-Hydroxy-4-methoxybenzophenone]
Settings	concentration in plasma [µg/mL]
[1], 0.25 h	0.1
[1], 4 h	0.0163
[2], 0.25 h	0.081
[2], 2 h	0.00458
[2], 2.5 min	0.0153
[2], 3 h	0.00505
[2], 10 min	0.0373
[3], 0.25 h	0.453
[3], 4 h	0.019
[9], 2.5 min	0.0473
[9], 4 h	0.24

Settings	concentration in plasma [µg/mL]
[4]	0.236
[5]	0.022
[6]	1.23
[7]	0.117
[8]	0.148

O=N[O-] [Nitrite]
Settings	concentration in plasma [µg/mL]
[10]	11.6
[11]	8.1
[14]	18.7
[15]	3.7
[16]	3.9
[17]	30.2

concentration in plasma [µg/mL]
Settings	1 h	2 h	6 h	10 min
[12]	11.2	12.2	–	–
[13]	–	–	1.7	10.8

O=C(O)C(F)(F)C(F)(F)C(F)(F)C(F)(F)C(F)(F)C(F)(F)C(F)(F)F [Perfluorooctanoic acid]
Settings	concentration in brain [ng/g]	concentration in kidney [ng/g]	concentration in liver [ng/g]	concentration in plasma [µg/mL]
[18]	–	–	160000	–
[19]	–	626	–	–
[20]	–	711	–	–
[22]	1210	–	–	–
[23]	–	12300	–	–
[24]	–	–	–	0.307

[21]
Settings	concentration in plasma [µg/mL]
0.5 h	234
3 h	2.8
5 min	0.172
12 h	25.6

O=S(=O)([O-])C(F)(F)C(F)(F)C(F)(F)C(F)(F)F.[K+] [Potassium Perfluorobutane Sulfonate]
[25]
Settings	concentration in plasma [µg/mL]
0.25 h	24.8
24 h	0.848

Settings	concentration in kidney [ng/g]	concentration in plasma [µg/mL]
[26]	26700	–
[27]	–	5.12
[28]	9690	–

CO [methanol]
Settings	amount in urine	concentration in blood [µg/mL]
[29], 0.9988 h	1.09	–
[29], 2.972 h	5.07	–
[29], 5.961 h	7.79	–
[29], 9.961 h	11.5	–
[29], 11.92 h	11.7	–
[29], 14.89 h	11.7	–
[30], 0.9399 h	–	16.1
[30], 1.959 h	–	9.03
[30], 2.967 h	–	4.92
[30], 4.499 h	–	3.11
[30], 6.031 h	–	0.903

[30], during exposure
Settings	concentration in blood [µg/mL]
-98 s	26.9
-5.593 h	4.82
-5.081 h	8.33
-3.07 h	21
